Source: ChEMBL document CHEMBL1152293, “Discovery of novel, potent and bioavailable proline-urea based macrocyclic HCV NS3/4A protease inhibitors” (Bioorg Med Chem Lett, 2008)
pEC50, pKi: −log10 of the molar value. Blank lines part the entries; values can stand above or below the molecule they belong to.

Tests used:
[1] = system: Hepatitis C virus; test: Antiviral activity against HCV infected in human Huh7 cells after 48 hrs by luciferase based replicon assay; type: functional, organism-based, Hepacivirus hominis; conditions: Huh-7, 48 h
[2] = Inhibition of full length HCV NS3/4A protease; set-up: species or system Hepacivirus hominis
[3] = Apparent permeability across apical to basolateral side in human Caco-2 cells; type: ADME, cell-based
[4] = Metabolic stability in rat liver microsomes at 5 uM after 15 mins; type: ADME, Microsome
Summary of the method: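 Rat liver microsomes at 1 mg protein/mL were incubated with 5 μM test compound at 37 °C for 15 min. Stability is expressed as % of compound metabolized.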

[5] = Ratio of drug level in liver to plasma of Sprague-Dawley rat at 10 mg/kg, po after 8 hrs
[6] = Cmax in Sprague-Dawley rat at 10 mg/kg, po; type: ADME, organism-based; set-up: dose 10 mg/kg, route oral; conditions: in vivo
Summary of the method: (§1)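 Male Sprague–Dawley rats (n = 2 per route) received a single intravenous dose of 2 mg/kg or an oral dose of 10 mg/kg in 50% PEG-400 in water. Plasma levels were averaged, and PK parameters were calculated. Bioavailability was derived from the iv and oral arms.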

[7] = AUC in Sprague-Dawley rat at 10 mg/kg, po; type: ADME, organism-based; set-up: dose 10 mg/kg, route oral; conditions: plasma; summary of the method: as §1
[8] = Clearance in Sprague-Dawley rat at 2 mg/kg, iv; type: ADME, organism-based; set-up: dose 2 mg/kg, route intravenous; conditions: in vivo; summary of the method: as §1
[9] = Half life in Sprague-Dawley rat at 10 mg/kg, po; type: ADME, organism-based; set-up: dose 10 mg/kg, route oral; conditions: in vivo; summary of the method: as §1
[10] = Oral bioavailability in Sprague-Dawley rat at 10 mg/kg; type: ADME, organism-based; conditions: in vivo; summary of the method: as §1
[11] = AUC in Sprague-Dawley rat at 2 mg/kg, iv; type: ADME, organism-based; set-up: dose 2 mg/kg, route intravenous; conditions: plasma; summary of the method: as §1
[12] = Volume of distribution in Sprague-Dawley rat at 2 mg/kg, iv; type: ADME, organism-based; set-up: dose 2 mg/kg, route intravenous; conditions: in vivo; summary of the method: as §1
[13] = Tmax in Sprague-Dawley rat at 10 mg/kg, po; type: ADME, organism-based; set-up: dose 10 mg/kg, route oral; conditions: in vivo; summary of the method: as §1
[14] = Ratio of drug level in liver to plasma of Sprague-Dawley rat at 10 mg/kg, po after 6 hrs
[15] = Bioavailability in Sprague-Dawley rat at 2 mg/kg, iv and 10 mg/kg, po; type: ADME, organism-based; conditions: in vivo; summary of the method: as §1
[16] = Selectivity index, ratio of CC50 for human Huh7 cells to EC50 for HCV; set-up: species or system Huh-7
[17] = Cytotoxicity against human HuH7 cells; type: cell-based, Huh-7

Compound: COc1ccc2c(O[C@@H]3C[C@H]4C(=O)N[C@]5(C(=O)O)C[C@H]5/C=C\CCCCCN(C)C(=O)N4C3)cc(-c3ccccc3)nc2c1
- pEC50 [1]: 5.35
- pKi [2]: 8.00

Compound: COc1ccc2c(O[C@@H]3C[C@H]4C(=O)N[C@]5(C(=O)O)C[C@H]5/C=C\CCCCC[C@H](NC(=O)OC(C)(C)C)C(=O)N4C3)cc(-c3ccccc3)nc2c1
- pEC50 [1]: 7.11
- pKi [2]: 7.96

Compound: COc1ccc2c(O[C@@H]3C[C@H]4C(=O)N[C@]5(C(=O)O)C[C@H]5/C=C\CCCCCN(NC(=O)OC(C)(C)C)C(=O)N4C3)cc(-c3ccccc3)nc2c1
- pEC50 [1]: < 5.00
- pKi [2]: 6.22

Compound: COc1ccc2c(O[C@@H]3C[C@H]4C(=O)N[C@]5(C(=O)NS(=O)(=O)C6CC6)C[C@H]5/C=C\CCCCCN(C)C(=O)N4C3)cc(-c3ccccc3)nc2c1
- pEC50 [1]: 5.35
- pKi ([2]; read-out: Ki): 8.00

Compound: COc1ccc2c(O[C@@H]3C[C@H]4C(=O)N[C@]5(C(=O)NS(=O)(=O)C6CC6)C[C@H]5/C=C\CCCCOC(=O)N4C3)cc(-c3ccccc3)nc2c1
- pEC50 [1]: 7.21
- pKi ([2]; read-out: Ki): 9.46

Compound: COc1ccc2c(O[C@@H]3C[C@H]4C(=O)N[C@]5(C(=O)NS(=O)(=O)C6CC6)C[C@H]5/C=C\CCCCCN(C)C(=O)N4C3)cc(-c3nc(C(C)C)cs3)nc2c1
- pEC50 [1]: 6.15
- pKi ([2]; read-out: Ki): 7.92

Compound: COc1ccc2c(O[C@@H]3C[C@H]4C(=O)N[C@]5(C(=O)NS(=O)(=O)C6CC6)C[C@H]5/C=C\CCCCCOC(=O)N4C3)cc(-c3ccccc3)nc2c1
- pEC50 [1]: 6.34
- pKi ([2]; read-out: Ki): 8.62

Compound: COc1ccc2c(O[C@@H]3C[C@H]4C(=O)N[C@]5(C(=O)NS(=O)(=O)C6CC6)C[C@H]5/C=C\CCCCCNC(=O)N4C3)cc(-c3cscn3)nc2c1
- pEC50 [1]: 7.01

Stronger by pEC50 [1], values ahead:

- Papp A→B [3]: 0.4 ×10⁻⁶ cm/s
- pEC50 [1]: 7.96
- pKi ([2]; read-out: Ki): 9.52
Compound: COc1ccc2c(O[C@@H]3C[C@H]4C(=O)N[C@]5(C(=O)NS(=O)(=O)C6CC6)C[C@H]5/C=C\CCCCCNC(=O)N4C3)cc(-c3nccs3)nc2c1

- Papp A→B [3]: 22 ×10⁻⁶ cm/s
- metabolized at 0.25 h, 5 µM [4]: 45%
- pEC50 [1]: 8.66
- pKi ([2]; read-out: Ki): 10.00
Compound: COc1ccc2c(O[C@@H]3C[C@H]4C(=O)N[C@]5(C(=O)NS(=O)(=O)C6CC6)C[C@H]5/C=C\CCCCCNC(=O)N4C3)cc(-c3nc(C(C)C)cs3)nc2c1Cl

- pEC50 [1]: 7.36
- pKi ([2]; read-out: Ki): 9.40
Compound: COc1ccc2c(O[C@@H]3C[C@H]4C(=O)N[C@]5(C(=O)NS(=O)(=O)C6CC6)C[C@H]5/C=C\CCCCN(C)C(=O)N4C3)cc(-c3ccccc3)nc2c1

- pEC50 [1]: 7.82
- pKi ([2]; read-out: Ki): 9.62
Compound: COc1ccc2c(O[C@@H]3C[C@H]4C(=O)N[C@]5(C(=O)NS(=O)(=O)C6CC6)C[C@H]5/C=C\CCCCCNC(=O)N4C3)cc(-c3ccccc3)nc2c1

- Papp A→B [3]: 29 ×10⁻⁶ cm/s
- metabolized at 0.25 h, 5 µM [4]: 21%
- pEC50 [1]: 8.40
- pKi ([2]; read-out: Ki): 10.00
Compound: COc1ccc2c(O[C@@H]3C[C@H]4C(=O)N[C@]5(C(=O)NS(=O)(=O)C6(C)CC6)C[C@H]5/C=C\CCCCCNC(=O)N4C3)cc(-c3nc(C(C)C)cs3)nc2c1Cl

- liver/plasma ratio at 8 h [5]: 12
- Cmax [6]: 730 nM
- AUC [7]: 3.12 µM·h
- clearance [8]: 27.5 mL/min/kg
- half-life [9]: 2.55 h
- bioavailability [10]: 37%
- AUC [11]: 1.65 µM·h
- pEC50 [1]: 7.59
- Vd [12]: 4.5 L/kg
- pKi ([2]; read-out: Ki): 9.35
- Tmax [13]: 1.25 h
Compound: COc1ccc2c(O[C@@H]3C[C@H]4C(=O)N[C@]5(C(=O)NS(=O)(=O)C6CC6)C[C@H]5/C=C\CCCCN(C)C(=O)N4C3)cc(-c3nc(C(C)C)cs3)nc2c1

- Cmax [6]: 26 nM
- Papp A→B [3]: 3 ×10⁻⁶ cm/s
- AUC [7]: 0.19 µM·h
- clearance [8]: 15.7 mL/min/kg
- half-life [9]: 3.8 h
- bioavailability [10]: 1.3%
- AUC [11]: 3 µM·h
- pEC50 [1]: 8.30
- Vd [12]: 1.6 L/kg
- liver/plasma ratio at 6 h [14]: 9.5
- pKi ([2]; read-out: Ki): 9.30
- Tmax [13]: 2 h
Compound: COc1ccc2c(O[C@@H]3C[C@H]4C(=O)N[C@]5(C(=O)NS(=O)(=O)C6CC6)C[C@H]5/C=C\CCCCNC(=O)N4C3)cc(-c3nc(C(C)C)cs3)nc2c1

- bioavailability [15]: 11%
- pEC50 [1]: 8.17
- pKi ([2]; read-out: Ki): 9.70
Compound: COc1ccc2c(O[C@@H]3C[C@H]4C(=O)N[C@]5(C(=O)NS(=O)(=O)C6(C)CC6)C[C@H]5/C=C\CCCCCNC(=O)N4C3)cc(-c3nc(C(C)C)cs3)nc2c1C

- metabolized at 0.25 h, 5 µM [4]: 23%
- pEC50 [1]: 8.77
- pKi ([2]; read-out: Ki): 10.30
Compound: COc1ccc2c(O[C@@H]3C[C@H]4C(=O)N[C@]5(C(=O)NS(=O)(=O)C6CC6)C[C@H]5/C=C\CCCCCNC(=O)N4C3)cc(-c3nc(C(C)C)cs3)nc2c1C

- Cmax [6]: 1710 nM
- Papp A→B [3]: 30 ×10⁻⁶ cm/s
- clearance [8]: 9.83 mL/min/kg
- bioavailability [10]: 54%
- bioavailability [15]: 54%
- metabolized at 0.25 h, 5 µM [4]: 89%
- pEC50 [1]: 8.35
- liver/plasma ratio at 6 h [14]: 105
- pKi ([2]; read-out: Ki): 10.00
Compound: COc1ccc2c(O[C@@H]3C[C@H]4C(=O)N[C@]5(C(=O)NS(=O)(=O)C6(C)CC6)C[C@H]5/C=C\CCCCCNC(=O)N4C3)cc(-c3nc(C(C)C)cs3)nc2c1
- Selectivity Index [16]: >10000
- CC50 ([17]; Huh-7 cells): > 50000 nM
- Activity ([17]; huh-7): Non-toxic

- Cmax [6]: 950 nM
- Papp A→B [3]: 10 ×10⁻⁶ cm/s
- AUC [7]: 6.97 µM·h
- clearance [8]: 9.17 mL/min/kg
- half-life [9]: 5.4 h
- bioavailability [10]: 20%
- bioavailability [15]: 20%
- AUC [11]: 7.09 µM·h
- metabolized at 0.25 h, 5 µM [4]: 93%
- pEC50 [1]: 8.30
- Vd [12]: 1.46 L/kg
- liver/plasma ratio at 6 h [14]: 29
- pKi ([2]; read-out: Ki): 9.70
- Tmax [13]: 1.25 h
Compound: COc1ccc2c(O[C@@H]3C[C@H]4C(=O)N[C@]5(C(=O)NS(=O)(=O)C6CC6)C[C@H]5/C=C\CCCCCNC(=O)N4C3)cc(-c3nc(C(C)C)cs3)nc2c1

- pEC50 [1]: 7.85
- pKi ([2]; read-out: Ki): 8.82
Compound: COc1ccc2c(O[C@@H]3C[C@H]4C(=O)N[C@]5(C(=O)NS(=O)(=O)C6CC6)C[C@H]5/C=C\CCCCNC(=O)N4C3)cc(-c3ccccc3)nc2c1
